From ChEMBL document CHEMBL1127424, “7-azetidinylquinolones as antibacterial agents. 2. Synthesis and biological activity of 7-(2,3-disubstituted-1-azetidinyl)-4-oxoquinoline- and -1,8-naphthyridine-3-carboxylic acids. Properties and structure-activity relationships of quinolones with an azetidine moiety” (J Med Chem, 1994)
≈ marks a conversion by molar mass, not a printed value.

Columns and labels:
[1] = Measured ionization constant (pKa); type: physicochemical; conditions: read-out: pKa1
Outline: (§1)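 Spectrophotometric titration at 20 ± 1 °C, 0.1 M ionic strength, pH varied with H2SO4 or NaOH made up in the compound stock. Absorbance followed at compound-specific wavelengths chosen from 200–400 nm scans. pKa1 and pKa2 taken as the inflection points of the two-step absorbance vs pH curve.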

[2] = Dissociation constant (pKa); type: physicochemical; conditions: read-out: pKa2; outline: as §1
[3] = HPLC capacity factor (k'); type: ADME
Outline: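 Ion-pair reversed-phase HPLC on ODS-2 (10 μm) at 45 °C. Mobile phase: 10 mM sodium heptanesulfonate plus 50 mM KH2PO4 (pH 3.5)–methanol 45:55, 1 mL/min. Samples at 100 μg/mL in DMF, injected in duplicate, UV 280 nm. k' = (tR − t0)/t0.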

[4] = Solubility (buffer pH 7.4); type: physicochemical; conditions: read-out: S
Outline: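 Excess solid shaken in 0.05 M phosphate buffer pH 7.4 for 24 h at 25 °C. Suspension filtered through 0.22 μm, discarding the first portion. Filtrate diluted in 0.1 N HCl or 0.1 N NaOH and read by UV at the compound's absorbance maximum.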

[5] = AUC (0-4 hr) ug/ml/h; type: ADME, cell-free; parameters: time < 4 hr; concentration or dose not given beside the values; conditions: plasma
Outline: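 Mice dosed once orally at 50 mg/kg; blood taken from groups of six mice at 0.5, 1, 2 and 4 h. Serum drug assayed by disk agar diffusion bioassay (Bacillus subtilis ATCC 6633 on Seed Agar, 37 °C, 18 h), giving total activity.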

Bacillus cereus = assay: In vitro minimum inhibitory concentration for Bacillus cereus ATCC 11778; type: functional
Outline: (§2)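 Serial 2-fold agar dilution in Mueller Hinton medium, run alongside a reference quinolone. Inoculum adjusted to 10⁸ cfu/mL; compound range 0.007–16 μg/mL.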

Bacillus subtilis = assay: In vitro minimum inhibitory concentration for Bacillus subtilis ATCC 6633; type: functional; outline: as §2
Escherichia coli [6] = assay: In vitro minimum inhibitory concentration for Escherichia coli ATCC 10799; type: functional; outline: as §2
Enterobacter cloacae = assay: In vitro minimum inhibitory concentration for Enterobacter cloacae ATCC 23355; type: functional
Klebsiella pneumoniae = assay: In vitro minimum inhibitory concentration to inhibit Klebsiella pneumoniae ATCC 10031; type: functional; outline: as §2
Mus musculus [7] = assay: Evaluation of efficacy on systemic infections Escherichia coli HM-42, after oral administration in mice; type: functional
Outline: (§3)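 Single oral dose given immediately after infection, one of four doses per group, chosen from in vitro activity. Survival scored after one week. ED50 (total mg/kg protecting 50%) interpolated from survival rates.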

Mus musculus [8] = assay: Evaluation of efficacy on systemic infections Pseudomonas aeruginosa HS-116, after oral administration in mice; type: functional; outline: as §3
Mus musculus [9] = assay: Evaluation of efficacy on systemic infections Staphylococcus aureus HS-93, after oral administration in mice; type: functional; outline: as §3
Morganella morganii = assay: In vitro minimum inhibitory concentration for Morganella morganii ATCC 8019; type: functional; outline: as §2
Proteus vulgaris = assay: In vitro minimum inhibitory concentration for Proteus vulgaris ATCC 8427; type: functional; outline: as §2
[10] = tested on: Staphylococcus epidermidis; assay: In vitro minimum inhibitory concentration for Staphylococcus epidermidis ATCC 155-1; type: functional; outline: as §2
Staphylococcus aureus = assay: In vitro minimum inhibitory concentration for Staphylococcus aureus ATCC 25178; type: functional; outline: as §2
Enterococcus faecalis [11] = assay: In vitro minimum inhibitory concentration for Streptococcus faecalis ATCC 10541; type: functional; outline: as §2
Pseudomonas aeruginosa = assay: In vitro minimum inhibitory concentration for Pseudomonas aeruginosa ATCC 10145; type: functional; outline: as §2
Escherichia coli [12] = assay: In vitro minimum inhibitory concentration to inhibit Escherichia coli ATCC 10799; type: functional
Outline: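 Serial 2-fold agar dilution on Mueller Hinton medium, run alongside 1b as comparator. Inoculum adjusted to 10⁸ cfu/mL; compound range 0.007 to 16 μg/mL. Incubated 37 °C for 18 h. MIC taken as the lowest concentration preventing visible growth.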

Enterococcus faecalis [13] = assay: microbe, parasite or virus in culture; conditions: ATCC 10541

pKa [1] | pKa [2] | Log k' [3] | solubility [4] | AUC [5] | MIC (Bacillus cereus) | MIC (Bacillus subtilis) | MIC (Enterobacter cloacae) | MIC (Klebsiella pneumoniae) | MIC (Morganella morganii) | MIC (Proteus vulgaris) | MIC [10] | MIC (Staphylococcus aureus) | MIC (Enterococcus faecalis [11]) | MIC (Pseudomonas aeruginosa) | SMILES | ED50 (Mus musculus [7]) | ED50 (Mus musculus [8]) | ED50 (Mus musculus [9]) | further results
6 | 8.14 | 0.584 | 58 µg/mL (≈ 160 µM) |  |  |  |  |  |  |  |  |  |  |  | CN(C)C1CN(c2c(F)cc3c(=O)c(C(=O)O)cn(C4CC4)c3c2F)C1 |  |  |  | 
6.58 | 8.55 | -0.1249 |  |  |  |  |  |  |  |  |  |  |  |  | CC1(N)CN(c2cc3c(cc2F)c(=O)c(C(=O)O)cn3C2CC2)C1 |  |  |  | 
6.26 | 8.58 | 0.1055 | 0.5 µg/mL (≈ 1.38 µM) |  |  |  |  |  |  |  |  |  |  |  | CNC1(C)CN(c2c(F)cc3c(=O)c(C(=O)O)cn(C4CC4)c3c2F)C1 |  |  |  | 
6.18 | 8.44 | 0.039 | 1.7 µg/mL (≈ 4.87 µM) |  |  |  |  |  |  |  |  |  |  |  | CNC1CN(c2c(F)cc3c(=O)c(C(=O)O)cn(C4CC4)c3c2F)C1 |  |  |  | 
6.12 | 8.2 | -0.0438 | 1.8 µg/mL (≈ 5.37 µM) |  |  |  |  |  |  |  |  |  |  |  | NC1CN(c2c(F)cc3c(=O)c(C(=O)O)cn(C4CC4)c3c2F)C1 |  |  |  | 
6.29 | 7.9 | 0.668 | 96.3 µg/mL (≈ 268 µM) | 12100 ng·h/mL | 0.5 µg/mL (≈ 1.39 µM) | 0.06 µg/mL (≈ 0.167 µM) | 0.5 µg/mL (≈ 1.39 µM) | 0.06 µg/mL (≈ 0.167 µM) | 0.5 µg/mL (≈ 1.39 µM) | 0.5 µg/mL (≈ 1.39 µM) | 0.12 µg/mL (≈ 0.334 µM) | 0.25 µg/mL (≈ 0.696 µM) | 4 µg/mL (≈ 11.1 µM) | 4 µg/mL (≈ 11.1 µM) | C[C@@H]1[C@@H](N(C)C)CN1c1cc2c(cc1F)c(=O)c(C(=O)O)cn2C1CC1 | 4.5 mg/kg | 135 mg/kg | 62.1 mg/kg | MIC (Escherichia coli [6]): 0.5 µg/mL (≈ 1.39 µM)
6.38 | 8.21 | -0.1606 | 13.9 µg/mL (≈ 41.8 µM) |  |  |  |  |  |  |  |  |  |  |  | CC1(N)CN(c2nc3c(cc2F)c(=O)c(C(=O)O)cn3C2CC2)C1 |  |  |  | 
 |  | 0.0145 |  |  | 0.25 µg/mL (≈ 0.741 µM) | 0.06 µg/mL (≈ 0.178 µM) | 0.06 µg/mL (≈ 0.178 µM) | 0.015 µg/mL (≈ 0.0445 µM) | 0.06 µg/mL (≈ 0.178 µM) | 0.25 µg/mL (≈ 0.741 µM) | 0.12 µg/mL (≈ 0.356 µM) | 0.25 µg/mL (≈ 0.741 µM) | 1 µg/mL (≈ 2.96 µM) | 1 µg/mL (≈ 2.96 µM) | CCn1cc(C(=O)O)c(=O)c2cc(F)c(N3C[C@@H](N)[C@@H]3C)c(F)c21 | 4 mg/kg | 56.3 mg/kg | 5.1 mg/kg | MIC (Escherichia coli [12]): 0.12 µg/mL (≈ 0.356 µM)
6.08 | 8.2 | 0.769 | 97.1 µg/mL (≈ 257 µM) | 23200 ng·h/mL | 1 µg/mL (≈ 2.65 µM) | 0.015 µg/mL (≈ 0.0397 µM) | 0.12 µg/mL (≈ 0.318 µM) | 0.06 µg/mL (≈ 0.159 µM) | 0.25 µg/mL (≈ 0.662 µM) | 0.25 µg/mL (≈ 0.662 µM) | 0.06 µg/mL (≈ 0.159 µM) | 0.12 µg/mL (≈ 0.318 µM) | 1 µg/mL (≈ 2.65 µM) | 2 µg/mL (≈ 5.3 µM) | C[C@@H]1[C@@H](N(C)C)CN1c1c(F)cc2c(=O)c(C(=O)O)cn(C3CC3)c2c1F | 3.1 mg/kg | 164 mg/kg | 17.9 mg/kg | MIC (Escherichia coli [6]): 0.25 µg/mL (≈ 0.662 µM)

SMILES | pKa [1] | pKa [2] | Log k' [3] | solubility [4] | AUC [5] | MIC (Bacillus cereus) | MIC (Bacillus subtilis) | MIC (Enterobacter cloacae) | MIC (Klebsiella pneumoniae) | MIC (Morganella morganii) | MIC (Proteus vulgaris) | MIC [10] | MIC (Staphylococcus aureus) | MIC (Enterococcus faecalis [11]) | MIC (Pseudomonas aeruginosa) | ED50 (Mus musculus [7]) | ED50 (Mus musculus [8]) | ED50 (Mus musculus [9]) | further results
O=C(O)c1cn(C2CC2)c2cc(N3CCNCC3)c(F)cc2c1=O [CIPROFLOXACIN] |  |  |  |  | 2300 ng·h/mL | 0.25 µg/mL (≈ 0.754 µM) | 0.06 µg/mL (≈ 0.181 µM) |  |  | 0.06 µg/mL (≈ 0.181 µM) | 0.06 µg/mL (≈ 0.181 µM) | 0.5 µg/mL (≈ 1.51 µM) | 0.25 µg/mL (≈ 0.754 µM) |  | 0.12 µg/mL (≈ 0.362 µM) | 3 mg/kg | 70.3 mg/kg | 45.1 mg/kg | MIC (Enterococcus faecalis [13]): 0.5 µg/mL (≈ 1.51 µM)
